Test results from the EternaBench riboswitch data.

Test system: MS2 coat protein
Experiment: apparent Kd, MS2 coat protein; higher = weaker binding; RNA-MaP array; FMN 200 µM where present
Procedure, shortened: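 Green signal was scaled to red-channel RNA signal and control-cluster median Fmax, and the apparent Kd was taken as the median of filtered per-cluster binding-curve fits. The binding series used SNAP-549-labelled MS2 coat protein from 0.7 or 1.5 nM, doubling to 3 µM, on designs transcribed by stalled E. coli RNA polymerase on Illumina sequencing-chip clusters. Each series ran without and then with constant ligand in 100 mM Tris-HCl pH 7.5, 80 mM KCl, 4 mM MgCl2, BSA, DTT, yeast tRNA and Tween-20.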

[1] = designed as: OFF switch for flavin mononucleotide, no ligand
[2] = ligand present: flavin mononucleotide, designed as: OFF switch for flavin mononucleotide
[3] = designed as: ON switch for flavin mononucleotide, no ligand
[4] = ligand present: flavin mononucleotide, designed as: ON switch for flavin mononucleotide

Sequence	apparent Kd [1]	apparent Kd [2]	apparent Kd [3]	apparent Kd [4]
GUGAGGUAAGGAUAUAGGAGAAAAGAUAAGGUAUGAGAGUUCUAGAAGGUACAUGAGGAUCACCCAUGUUAGGG	224 nM	193 nM		
UGCGUACAAGCAGACAUGAGGAUCACCCAUGUAGUCUUAUGCGAGGAUAUCGGGAAGGAGGAUUCCGAGAAGGUGCGGUGAGCC			25.4 nM	21.9 nM
AAAACAUGAGGAUCACCCAUGUAAAGUUCGGUUAAUAGAGGUGAGGAUAUACUAAAUUUUGGGUGGUAGAAGGCACUGGGUACA			122 nM	105 nM
UGUCGGAGCAGAGGAUAUUACAUGAGGAUCACCCAUGUAUGAACCUAUAGCUGGAAACAGCAAUGUAAGAAGGCUGCUCCGACA	23.5 nM	338 nM		
AGCUGGUGACAGCAUCCAUCAAAACAUGAGGAUCACCCAUGUAGAAGGCUGUACGGUUACCGUACAGAGGAUAUACAAUGAUGU	15.2 nM	26.2 nM		
GCGUGAUUGUAGAAGGUACAUGAAAAUAUUUAAUACCUCAAGUAACAUGAGGAUCACCCAUGUAGUAAGGAUAUACAUAUACGC			95 nM	56.8 nM
UUACAUACAAAGUUACAUGAGGAUCACCCAUGUUUAUUGGGAAGAAGGGUAACAGUAUUACAUAUAUAGGAUAUUUCACAAUUG			333 nM	181 nM
CAGGAGAACACAGGAUAUCCGUAAGACAUGAGGAUCACCCAUGUUUGUGGCCCGCCAGGGCUGACGGAGAAGGGUGACUCGCAC			9.04 nM	5.81 nM
UGGUACAUGGGAGGAUAUGGGUUGAUAACAUGAGGAUCACCCAUGUUAAUGCCGAAAGGCAAGAACUAGAAGGCCCAUGUACCU			410 nM	30.2 nM
UUUUAACAUGAGGAUCACCCAUGUGAGGAUAUCGUUAUUUUUAUUAAUAUUAAUAAAACGAGAAGGCACAUUUU	104 nM	114 nM		
CGCUAAUAAAUAGUAAUAAAAGUACAGGAUAUGUUACAUGAGGAUCACCCAUGUAUUGGGUAAGAACAGAAGGGUAUAUUAGCG	153 nM	115 nM		
AACUAGCUAGGAUAUACAUGAGGAUCACCCAUGUAAAAAAAAAAAAAAAGAUCAAAAUGUAGAAGGAGCUAGUA	106 nM	132 nM		
AAUCCACAUGAGGAUCACCCAUGUGAGGAUAUGUCCAUAUUCGGCAAAUCGGAUAUGGACAGAAGGCACAUAAA	32.9 nM	87.1 nM		
GUGGUCAGACAUGAGGAUCACCCAUGUGGAAUAAAUAACGGACAGGAUAUAGAAUAUAGGAUAUACUAGAAGGGUUGAUUGGUG			55.7 nM	57.3 nM
UUACUCAUGUAAGGAUAUGUAGCCGUUUCGGCUGCAGAAGGUACUAUAAUACAUGAGGAUCACCCAUGUCUUUUUAAUUUAGAC			69.3 nM	39.8 nM
CGUAGGAUCCAGAAGGCAUGAACAUGAGGAUCACCCAUGUGAAAAGACAUGAGGAUAUGGAUCCUACGAAAAGUGCGAAAGCAC			5.53 nM	5.47 nM
AUGGACGCAGGAUAUACAUGAGGAUCACCCAUGUUAGGGUUAAGAGAAGGAAGGGAGAGUAGAAGGGCGAGAGU	118 nM	89.3 nM		
CUCUCUCAUCGAGGAUAUCGAACUUCCACCCUUCGAGAAGGCGACAUGAGGAUCACCCAUGUAAGGAGGACACUCACUCACACA	22.6 nM	20.9 nM		
GUGCGGUAGGAGAAGGACGGAGGCUUCUUUUCAUACAUGAGGAUCACCCAUGUAGGAUAUCCUACCUCACGCGGCCUCCUUCUG	4.77 nM	4.99 nM		
GUCAGCUCGUGAGGAUAUACAACACUGCUUCGGCAGUGUCUUAAGAUCACAUGAGGAUCACCCAUGUAGAAGGCACGAGCUGAU	8.98 nM	168 nM		
GGUGCGUAUGUGAGGAUAUGCUGGUCCUUGGUUCAGCAGAAGGCACAUGAGGAUCACCCAUGUGGUGUCGUACC	289 nM	26.4 nM		
UGAAAUCAUGUAGGAUAUGCAUGGCGAAGCUACGCAGAAGGACAUGAGGAUCACCCAUGUGCUAGCUACCGAGUUCGGUGGCAA	103 nM	215 nM		
UGAGCAUGAGGAUAUACAAGGCGUGCCGUAGCACGAGGUCUACAUGAGGAUCACCCAUGUAGAAGGCAUGUUCU	16.8 nM	36.9 nM		
